Measured values published in PMC6536312 (Bioorganic & medicinal chemistry, 2019).
Read-outs that look alike come from different tables or passages of the source.

How the values were obtained:
[1] = biological target: T1, σ2 receptor (Rattus norvegicus, UniProt Q5U3Y7); experiment: Radioligand binding assay at sigma-2 receptor; conditions: for fold lower affinity at the σ2 receptor than compound 3: vs compound 3
T1 sequence (Q5U3Y7 1-176): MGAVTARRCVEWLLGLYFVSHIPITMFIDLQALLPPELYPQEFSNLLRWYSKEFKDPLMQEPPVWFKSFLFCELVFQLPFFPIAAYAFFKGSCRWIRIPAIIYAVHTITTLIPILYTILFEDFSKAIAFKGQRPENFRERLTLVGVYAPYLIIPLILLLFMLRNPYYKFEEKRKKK

[2] = tested on: Panc-1 cells; experiment: Cell viability study; type: cell-based, human
How it was run: (§1)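 Cells were maintained in high-glucose GlutaMax DMEM with 10% heat-inactivated FBS. They were seeded at 20,000/well, left overnight in 5% FBS medium, then dosed in 1:9 DMSO/acetone against vehicle controls, redosed every 24 h for the 48 h and 72 h runs. Resazurin (0.02% in PBS) was added for 2-3 h, read at ex 560/em 590 nm. IC50 came from nonlinear regression of log concentration versus % control.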

[3] = biological target: T1, σ2 receptor; conditions: previously reported; cited from earlier work
[4] = biological target: σ1 receptor (Cavia porcellus, UniProt Q60492); experiment: Radioligand binding assay at sigma-1 receptor
[5] = tested on: MDA-MB-231 cells; experiment: Cell viability study; type: cell-based, human
How it was run: as §1

σ1 receptor, sequence (Q60492 whole entry): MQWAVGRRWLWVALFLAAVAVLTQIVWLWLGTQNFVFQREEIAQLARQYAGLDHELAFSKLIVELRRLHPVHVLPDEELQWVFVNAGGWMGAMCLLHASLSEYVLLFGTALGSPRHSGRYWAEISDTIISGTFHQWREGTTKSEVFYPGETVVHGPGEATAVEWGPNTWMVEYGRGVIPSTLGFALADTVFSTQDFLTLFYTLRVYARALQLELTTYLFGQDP

SMILES: O=C1c2ccc(Cl)cc2CC1CCN1CCCN(c2ccc(Cl)cc2)CC1 (stereo not shown) [Compound 8, 5-chloro-2-(2-(4-(4-chlorophenyl)-1,4-diazepan-1-yl)ethyl)-2,3-dihydro-1H-inden-1-one]
- fold lower affinity at the σ2 receptor than compound 3 [1]: over 31 fold

SMILES: O=C(CCCN1CCCN(c2ccc(Cl)cc2)CC1)c1ccc(F)cc1 [Compound 1, 4-(4-(4-chlorophenyl)-1,4-diazepan-1-yl)-1-(4-fluorophenyl)butan-1-one]
- IC50, cell viability [2]: sub-micromolar
- Ki(σ1)/Ki(σ2) [3]: 4.3

SMILES: O=C1c2ccccc2CC1CCN1CCCN(c2ccc(Cl)cc2)CC1 (stereo not shown) [Compound 4, 2-(2-(4-(4-chlorophenyl)-1,4-diazepan-1-yl)ethyl)-2,3-dihydro-1H-inden-1-one]
- fold lower affinity at the σ2 receptor than compound 3 [1]: over 7 fold
- fold higher affinity than compound 3 at the σ1 receptor ([4]; vs compound 3): 3 fold

SMILES: O=C1c2ccc(F)cc2CC1CCN1CCCN(c2ccc(Cl)cc2)CC1 (stereo not shown) [Compound 3]
- fold higher affinity for σ2 receptor compared to compound 1 ([1]; vs compound 1): greater than 9 fold
- fold lower affinity for the σ1 receptor compared to compound 1 ([4]; vs compound 1): more than 2 fold

SMILES: O/N=C(\CCCN1CCCN(c2ccc(Cl)cc2)CC1)c1ccc(F)cc1 [Compound 12, 4-(4-(4-chlorophenyl)-1,4-diazepan-1-yl)-1-(4-fluorophenyl)butan-1-one oxime]
- IC50, cell viability [2]: sub-micromolar

SMILES: N.N.[Cl][Pt][Cl] [Cisplatin]
- IC50 ([5]; read-out: IC50 (48 h), cell viability, MDA-MB-231, 48 h treatment): 50 ± 9.8 µM
- IC50 ([5]; read-out: IC50 (72 h), cell viability, MDA-MB-231, 72 h treatment): 64.2 ± 4.3 µM
